From ChEMBL document CHEMBL4043282, “Discovery of the First Potent, Selective, and Orally Bioavailable Signal Peptide Peptidase-Like 2a (SPPL2a) Inhibitor Displaying Pronounced Immunomodulatory Effects In Vivo” (J Med Chem, 2018) come the findings set out here.

Series [1] in a line: Equilibrium solubility of the compound at pH 6.8 after 24 hrs by saturation shake flask based UV-HPLC method. The series is classed as physicochemical. The conditions noted are these: buffer.
A short description of series [2]: Drug uptake in mouse spleen at 10 mg/kg, po administered as single dose after 4 hrs by LC/MS/MS analysis. The conditions noted are these: read-out: Drug uptake. Format: ADME, organism-based.
Series [3] is described as follows: Drug uptake in mouse spleen at 100 mg/kg, po administered as single dose after 4 hrs by LC/MS/MS analysis. The series is classed as ADME, organism-based. The conditions noted are these: read-out: Drug uptake.
Series [4] can be described thus: Selectivity ratio of IC50 for human gamma-secretase expressed in HEK293 cells to IC50 for human SPPL2a expressed in HEK293 cells. The procedure, abridged: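 HEK293 transiently transfected: SPPL2a arm with human SPPL2a, VP16-TNFα(aa1-76)-NTF and Gal4-luciferase; γ-secretase arm with human Notch1-VP16-Gal4 plus reporter (endogenous γ-secretase). Compound added 3 h after plating, 10 μM–0.3 nM final, triplicate, 24 h at 37 °C; luminescence read. IC50 from concentration vs normalised luminescence; ratio of the two IC50s.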

For series [5], the system named is Mus musculus. Description: Immunomodulatory activity in mouse assessed as reduction in follicular B cells in splenocyte at 3 to 30 mg/kg administered via oral gavage bid at 8 and 16 hrs dosing interval between first and second dose respectively for 11 days measured 16 hrs post last dose on day 12 by flow cytometry. The series is classed as functional, organism-based. Summed up:
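Mice gavaged with compound in 0.5% MC:0.5% Tween or PEG:D5W 3:1. Spleens dissociated in GentleMACS, filtered at 40 μm, ACK red-cell lysis, counted; 1 × 10^6 splenocytes stained 30 min on ice in HBSS/2% FBS/5 mM EDTA with antimouse panels for B-cell subsets (B220, CD21, CD23, IgM, IgD) or dendritic cells (PDCA1, CD11c, MHCII, lineage markers); analyzed on Fortessa flow cytometer.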

Series [6] in a line: Total plasma concentration in mouse at 30 mg/kg administered via oral gavage measured after 16 hrs post dose by LC/MS/MS analysis. The series is classed as ADME, organism-based. The procedure, abridged: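 Mice dosed by oral gavage in 0.5% MC:0.5% Tween or PEG:D5W 3:1. 50 μL blood taken retro-orbitally into LiHep tubes; in chronically dosed animals the trough sample came before the morning dose. Kept on ice, plasma separated by centrifugation at 2823g, 5 min, stored at −20 °C until analysis.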

Another series has as its system Rattus norvegicus. Description: In vivo inhibition of SPPL2a in Lewis rat assessed as accumulation of CD74/p8 in blood at 3 mg/kg first dose administered via oral gavage followed by second dose after 8 hrs measured 16 hrs post second dose by Western blot method. Format: functional, organism-based. The procedure, abridged: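 Rat blood (200 μL) red cells lysed with RBC lysis buffer three times, pellet lysed in Tris pH 6.8/NaCl/EDTA/Triton X-100/deoxycholate with protease inhibitors; Western blot for CD74/p8 with affinity-purified antibody specific for rat CD74/p8 at 1:200.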
(A western blot detects proteins with antibodies after separation by electrophoresis.)

Series [7] is described as follows: Total concentration in Lewis rat blood at 3 mg/kg, po bid after 24 hrs by LC/MS/MS analysis. The series is classed as ADME, organism-based. The conditions noted are these: read-out: Drug uptake.
Series [8] is described as follows: Drug uptake in Lewis rat spleen at 1 mg/kg, po bid after 24 hrs by LC/MS/MS analysis. Format: ADME, organism-based. The following applies: read-out: Drug uptake.
The test system of series [9] is Mus musculus. Nature of the series: In vivo inhibition of gamma-secretase dependent Notch1 signaling in mouse assessed as effect on Hes1 mRNA level in thymus at 3 to 30 mg/kg, po bid administered at 8 and 16 hrs dosing interval between first and second dose respectively for 11 days measured 16 hrs post last dose on day 12 by RT-PCR analysis. The series is classed as organism-based. Summed up:
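Thymus and jejunum excised into RNALater, 4 °C overnight, washed, frozen at −80 °C; total RNA from 10 mg tissue by MagNA Pure LC; Hes1 measured by TaqMan real-time PCR; significance by two-tailed heteroscedastic Student's t-test.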

Structures are written as SMILES. In brackets after ≈: the same amount, converted by molar mass. Activity calls are given as the source filed them. The rule behind the calls is not given here.

For orientation: thermodynamic solubility means solubility found after equilibrating the solid with the medium.

`Cc1ccccc1NC(=O)C[C@@H](C)C(=O)N[C@@H]1C(=O)N2CCCN2Cc2ccccc21`: the thermodynamic solubility at 24 h in [1] was 263 µM (≈ 111 µg/mL). In addition, the concentration at 4 h in [2] was determined as 127 nM; in series [3], 1440 nM. Further, the “Ratio IC50” value in [4] is 52.

Take `Cc1ncc(F)cc1NC(=O)C[C@H](C(=O)N[C@@H]1C(=O)N2CC3(CC3)CN2C(=O)c2ccccc21)C1CC1`: in the series with Mus musculus [5], the result was Active. In [6], the concentration at 16 h is 136 nM. For the same compound, the inhibition result in the series on Rattus norvegicus was “Active”. For the same compound, the concentration at 24 h in series [7] was found to be 231 nM; in [8], 330 nM. Moreover, the Activity entry with Mus musculus [9] is listed as “Non-Toxic”.
